The source of these data is ChEMBL document CHEMBL2331364, “A synthetic dolastatin 10 analogue suppresses microtubule dynamics, inhibits cell proliferation, and induces apoptotic cell death” (J Med Chem, 2013).

The species named for assay [1] is Homo sapiens. In words: Inhibition of microtubule (unknown origin) assembly at 5 uM incubated for 15 mins prior to GTP addition measured for 30 mins by 90 degree light scattering-based fluorescence spectrophotometric method. In a few lines: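 MAP-rich tubulin (1 mg/mL) was preincubated with 1, 3, 5 or 10 μM in PEM buffer (25 mM Pipes pH 6.8, 3 mM MgCl2, 1 mM EGTA) for 15 min on ice. GTP (1 mM) was then added and assembly monitored by 90° light scattering at 400 nm for 30 min at 37 °C.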

The subject of assay [2] is HeLa. In words: Induction of apoptosis in human HeLa cells assessed as caspase-3 dependent PARP cleavage at 30 nM after 24 hrs by Western blot analysis. It is filed as functional, cell-based. Put shortly:
(§1)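 HeLa cells were treated with vehicle or 30 nM for 24 h and washed twice in PBS. Lysates were Western blotted with antibodies to JNK1, phospho-JNK, procaspase-3 and PARP.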
For orientation: In western blotting, separated proteins are transferred to a membrane and probed.

Assay [3] deals with HeLa. In words: Induction of apoptosis in human HeLa cells assessed as caspase-3 activation at 30 nM after 24 hrs by Western blot analysis. It is filed as functional, cell-based. In a few lines: as §1
Assay [4] has as its system HeLa. In words: Induction of apoptosis in human HeLa cells assessed as activated JNK1 level at 30 nM after 24 hrs by Western blot analysis relative to control. It counts as functional, cell-based. In a few lines:
as §1

Assay [5] has as its system HeLa. In words: Induction of apoptosis in human HeLa cells assessed as genomic DNA fragmentation at 7 to 30 nM after 40 hrs by ethidium bromide staining-based electrophoresis. It counts as functional, cell-based.
The test system of assay [6] is HeLa. In words: Induction of apoptosis in human HeLa cells assessed as late apoptotic cells at 30 nM after 24 hrs by annexin V/propidium iodide staining-based FACS flow cytometry. It is filed as functional, cell-based. In a few lines: (§2)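 HeLa cells were grown with vehicle (0.1% DMSO) or 7, 15 and 30 nM for 24 h and stained with an annexin V/propidium iodide kit. Stage was scored as annexin V-positive with weak PI (early/mid) or positive for both (late).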

Assay [7] has as its system HeLa. Description: Induction of apoptosis in human HeLa cells assessed as early apoptotic cells at 7 to 15 nM after 24 hrs by annexin V/propidium iodide staining-based FACS flow cytometry. It is filed as functional, cell-based. In a few lines: as §2
The test system of assay [8] is HeLa. Description: Inhibition of microtubule-kinetochore tension in human HeLa cells assessed as Mad2 accumulation at kinetochoric region at 15 to 45 nM after 24 hrs by Hoechst 33258 dye-based Hec1 staining assay. It counts as cell-based.
The subject of assay [9] is MCF7. In words: Inhibition of microtubule (unknown origin) dynamics in GFP-tubulin transfected human MCF7 cells assessed as decrease in microtubule catastrophe frequency at 15 nM by confocal laser scanning microscopy relative to control. It counts as cell-based. Put shortly:
(§3)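 EGFP-tubulin transfected MCF-7 cells were treated with vehicle or 15 nM, and individual microtubules were tracked by confocal laser scanning microscopy, 20 microtubules per condition. Life-history parameters were derived as previously described. Significance was tested by one-way ANOVA.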

Assay [10] relates to MCF7. In words: Inhibition of microtubule (unknown origin) dynamics in GFP-tubulin transfected human MCF7 cells assessed as microtubule rescue events at 15 nM by confocal laser scanning microscopy (reference value: 10 +/- 2 events/min). It is filed as cell-based. Put shortly: (§4)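 EGFP-tubulin-transfected MCF-7 cells grown in EMEM with 10% FBS at 37 °C in 5% CO2, exposed to 15 nM compound (DMSO vehicle) or vehicle. Individual microtubules were followed by time-lapse confocal laser scanning microscopy and life-history traces were recorded. Kinetic parameters were derived from these traces, 20 microtubules per condition. Significance was tested by one-way ANOVA.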

The test system of assay [11] is MCF7. Description: Inhibition of microtubule (unknown origin) dynamics in GFP-tubulin transfected human MCF7 cells assessed as microtubule growth time at 15 nM by confocal laser scanning microscopy (reference value: 37 +/- 6 %). It counts as cell-based. On the set-up: scale not given: the % may be the effect or the level left. Put shortly:
as §4

In assay [12] the test system is MCF7. In words: Inhibition of microtubule (unknown origin) dynamics in GFP-tubulin transfected human MCF7 cells assessed as decrease in microtubule growth rate at 15 nM by confocal laser scanning microscopy relative to control. It counts as cell-based. Put shortly:
as §3

Assay [13] concerns HeLa. In words: Induction of interphase microtubule depolymerization in human HeLa cells at 35 nM after 3 hrs by Hoechst 33258 dye-based fluorescence microscopy. It is filed as cell-based. In a few lines:
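HeLa cells were given a brief 3 h exposure to 35 nM. Interphase microtubules were then immunostained and examined by fluorescence microscopy.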

The subject of assay [14] is HeLa. Description: Induction of interphase microtubule depolymerization in human HeLa cells at 30 nM after 24 hrs by Hoechst 33258 dye-based fluorescence microscopy. It is filed as cell-based.
The test system of assay [15] is HeLa. Description: Induction of interphase microtubule depolymerization in human HeLa cells at 7 nM after 24 hrs by Hoechst 33258 dye-based fluorescence microscopy relative to control. It counts as cell-based.
For assay [16], the system named is HeLa. Description: Antimitotic activity in human HeLa cells assessed as increase in phosphohistone H3 (Ser10) positive cell population at 15 nM after 24 hrs by fluorescence microscopic analysis (reference value: 3 +/- 0.3 %). It counts as functional.
Assay [17] has as its system HeLa. In words: Inhibition of mitosis in human HeLa cells assessed as mitotic index ratio at 30 nM after 48 hrs by Hoechst 33258 DNA staining assay (reference value: 3). It is filed as functional. In a few lines:
(§5)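 HeLa cells were treated with vehicle or 7, 15 or 30 nM compound for 24 or 48 h. DNA was stained with Hoechst 33258, and mitotic cells were counted by fluorescence microscopy to give the mitotic index, compared against vehicle-treated cells.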

Assay [18] deals with HeLa. Description: Inhibition of mitosis in human HeLa cells assessed as mitotic index ratio at 30 nM after 24 hrs by Hoechst 33258 DNA staining assay (reference value: 3.2). It counts as functional. Put shortly: as §5
For assay [19], the system named is HeLa. In words: Cell cycle arrest in human HeLa cells assessed as accumulation at G2/M phase at 45 nM after 24 hrs by propidium iodide staining-based flow cytometry (reference value: 4%). It is filed as functional.
Assay [20] deals with HeLa. In words: Cell cycle arrest in human HeLa cells assessed as accumulation at G2/M phase at 30 nM after 24 hrs by propidium iodide staining-based flow cytometry (reference value: 4%). It counts as functional. In general terms: Flow cytometry measures light scatter and fluorescence of single cells or particles in a stream.
For the next assay, the system named is MDA-MB-231. In words: Cytotoxicity against human MDA-MB-231 cells after 24 to 48 hrs by trypan blue assay. It counts as functional, cell-based. In a few lines:
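Cells were seeded at 1 × 10^5 cells/mL, grown 24 h at 37 °C in 5% CO2, then given vehicle (0.1% DMSO) or 1–80 nM for a further 24 or 48 h. Attached plus floating cells were counted after trypan blue staining. Percent inhibition was plotted against concentration to give IC50. Average of three independent experiments.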

The species named for assay [21] is Homo sapiens. Description: Inhibition of microtubule (unknown origin) assembly at 5 uM after 20 mins by transmission electron microscopy. In a few lines: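 Goat brain tubulin (10 μM) was preincubated with 5 or 10 μM on ice for 20 min, then polymerized with 1 mM GTP at 37 °C in glutamate assembly buffer. Polymers were fixed in 0.5% glutaraldehyde, negatively stained with 2% uranyl acetate, and imaged by transmission EM.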

For a further assay, the species on record is Capra hircus. Description: Inhibition of goat brain tubulin polymerization at 5 uM incubated for 20 mins prior to GTP addition measured for 30 mins by 90 degree light scattering-based fluorescence spectrophotometric method. Put shortly:
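Goat brain tubulin (10 μM) was preincubated with compound (5 μM; or 1, 5, 7, 10 μM) in 1 M monosodium glutamate, 3 mM MgCl2, 1 mM EGTA, 25 mM Pipes pH 6.8 on ice for 20 min. GTP (1 mM) was then added and assembly followed by 90° light scattering at 400 nm for 30 min at 37 °C. Experiment run twice.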

pIC50: −log10 of the molar value. The source made the active and inactive calls. No cut-off for these calls is given here.

`CC[C@H](C)[C@@H]([C@@H](CC(=O)NC[C@H]1O[C@H](C(=O)NCCc2ccccc2)[C@@H](OC)[C@@H]1OC)OC)N(C)C(=O)[C@@H](NC(=O)[C@@H](NC)C(C)C)C(C)C`: the inhibition (commonly the change of the read-out against control, counted positive when it falls) in the assay filed under Homo sapiens [1] was found to be 48%; in the assay with MCF7 [9], 32%; in the assay on MCF7 [12], 27%; in the assay listed under Capra hircus, 37%. Moreover, the outcome with HeLa [2], in the assay with HeLa [3], with HeLa [4], in the assay with HeLa [5], with HeLa [6] and in the assay with HeLa [7] was Active. Moreover, the result in the assay on HeLa [8], in the assay with HeLa [13] and in the assay on HeLa [14] was Active. The Activity stood at 12 min⁻¹ in the assay with MCF7 [10]; 21% with MCF7 [11]; 11% in the assay with HeLa [16]; 17% in the assay with HeLa [19]; 9% in the assay on HeLa [20]. In addition, in the assay with HeLa [15], the result was inactive. For the same compound, the Ratio amounted to 16 in the assay on HeLa [17] and 12 in the assay with HeLa [18]. The pIC50 (usually −log10 of the IC50, conventionally taken in molar units) in the assay on MDA-MB-231 is 7.89. In addition, the inhibition result in the assay listed under Homo sapiens [21] was “Active”.
